In PMC9474599 (Immunity, 2022):
“Also recorded” adds a separate entry of the source. *1 amine or outer side, *2 acyl side, *3 side chain or, on linkers, in order; H or OH if unused. Where a SMILES comes first, the peptide text is derived from it. Bridges are numbered along the chain shown (N, C = ends). Where no end group is shown, it is not given here. [ ]: non-standard residue; d: D form. The star is where a group is joined. X1 = CC(=O)NC(C(=O)OC(C(C)C)C(N[*:1])C(=O)[*:2])C(O)C(C)C; Biotin = O=C1N[C@H]2[C@H](CS[C@H]2CCCCC(=O)*)N1; PhLac = O=C(O)[CH](O)Cc1ccccc1; NMeT = CN[CH](C(=O)O)[CH](C)O; NMeA = CN[CH](C)C(=O)O; NMeDha = C=C(NC)C(=O)O

Tests used:
bone marrow neutrophils [1] = experiment: Western blot of IL-1β release from neutrophils; assay type: cell-based, mouse; settings: for Inhibition of hBD3-mediated IL-1β release: WT neutrophils, inhibitor 10μM added together with LTA, n=3
Mrgpra2b-GFP [2] = molecular target: T1, Mrgpra2b-GFP (Mus musculus, UniProt Q91WW4); experiment: co-IP of biotin-hBD3 with Mrgpra2b-GFP; assay type: binding; settings: 10μM biotin-hBD3, 4°C overnight, anti-GFP beads, anti-biotin western blot
T1 sequence (Q91WW4 1-305): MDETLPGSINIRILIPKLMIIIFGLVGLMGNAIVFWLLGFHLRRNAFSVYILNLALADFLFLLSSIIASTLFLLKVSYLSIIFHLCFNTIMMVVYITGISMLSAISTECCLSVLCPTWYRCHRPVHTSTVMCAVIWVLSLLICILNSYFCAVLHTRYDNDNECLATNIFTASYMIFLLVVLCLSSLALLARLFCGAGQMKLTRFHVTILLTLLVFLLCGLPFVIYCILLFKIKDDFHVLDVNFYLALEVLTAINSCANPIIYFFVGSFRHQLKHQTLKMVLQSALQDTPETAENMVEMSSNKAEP

bone marrow neutrophils [3] = experiment: IL-1β and Cxcl2 release from neutrophils; assay type: cell-based, mouse
In short: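 MACS-purified bone marrow neutrophils were primed with 1 μg/mL S. aureus lipoteichoic acid for 2 h. hBD3 or mBD14 was then added at 10 μM final. After a further 2 h, supernatants were collected and cells lysed in RIPA buffer. IL-1β and Cxcl2 were measured in both fractions by DuoSet ELISA. 5 mM ATP served as positive control.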

Mrgpra2b = molecular target: T2, Mrgpra2b (Mus musculus, UniProt Q91WW4); experiment: FLIPR intracellular Ca2+ mobilization, HEK cells expressing Mrgpra2b; assay type: cell-based; settings: for Mrgpra2 receptor activation: FLIPR Ca2+ mobilization, Figure S1E (negative peptides), Figure 1E
T2 sequence (Q91WW4 1-305): T1 sequence (Q91WW4 1-305)

neutrophils [4] = experiment: Neutrophil myeloperoxidase; assay type: cell-based; settings: Mrgpra2 dKO mouse neutrophils; hBD3 0-10 μM or 10 μM mBD14, one hour; n=5
In short: (§1)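 Bone marrow neutrophils were MACS-purified from 8-10-week-old C57BL/6J-background mice of both sexes, with >90% purity by flow cytometry. 2×10^5 cells in RPMI were incubated 1 h with 0, 1, 5 or 10 μM hBD3 or 10 μM mBD14, both dissolved in RPMI. Elastase and MPO in the supernatant were quantified by DuoSet sandwich ELISA.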

neutrophils [5] = experiment: Neutrophil elastase release; assay type: cell-based; settings: Mrgpra2 dKO mouse neutrophils; hBD3 0-10 μM or 10 μM mBD14, one hour; n=5
In short: as §1

bone marrow neutrophils [6] = experiment: Proteome profiler array of neutrophil cytokines and chemokines; assay type: cell-based, mouse; settings: S. aureus LTA 1 μg/mL alone (signal 1), vs control
MRGPRX3-FLAG (human) = MRGPRX3-FLAG (human) (UniProt Q96LB0)
Sequence of MRGPRX3-FLAG (human) (Q96LB0 whole entry): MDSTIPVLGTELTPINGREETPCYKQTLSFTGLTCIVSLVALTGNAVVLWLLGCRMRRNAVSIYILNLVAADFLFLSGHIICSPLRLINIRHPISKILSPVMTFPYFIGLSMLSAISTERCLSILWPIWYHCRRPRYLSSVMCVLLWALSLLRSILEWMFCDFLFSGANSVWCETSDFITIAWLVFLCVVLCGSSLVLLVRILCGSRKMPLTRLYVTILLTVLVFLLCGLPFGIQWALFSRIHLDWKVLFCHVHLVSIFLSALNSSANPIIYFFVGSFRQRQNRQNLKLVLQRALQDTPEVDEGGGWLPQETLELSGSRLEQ

Mrgpra2b-GFP [7] = molecular target: T3, Mrgpra2b-GFP (mouse, UniProt Q91WW4 1-305); experiment: flow cytometry on cells
T3 sequence (looked up): T1 sequence (Q91WW4 1-305)

S. aureus = experiment: Intradermal S. aureus skin infection, bacterial bioluminescence; assay type: in vivo, Staphylococcus aureus USA300 LAC::lux in mouse; settings: 100ng each, co-injected with S. aureus; bioluminescence 24 hours post-infection; n=8-36
[8] = ELISA, LTA 1 μg/mL 2 hours, then 10 μM hBD3 or mBD14 for 2 hours, n=5

Question: Which “Inhibition of hBD3-mediated IL-1β release” value (bone marrow neutrophils [1]) does the source give for `CC(C)[C@H](NC(=O)c1ccc2ccccc2n1)C(=O)N[C@@H](CC(=O)O)C(=O)COc1c(F)cccc1F` [Q-VD-OPh] here?
Answer: inhibited; also recorded: effectively reduced IL-1β release from WT neutrophils in response to hBD3

Question: Which “Inhibition of hBD3-mediated IL-1β release” value (bone marrow neutrophils [1]) does the source give for `C=C1C(=O)NC(C)C(=O)N(C)C(C)C(=O)NC(C(OC(=O)C(NC(C)=O)C(O)C(C)C)C(C)C)C(=O)N(C)C(C(C)OC)C(=O)OC(C)C(NC(C)=O)C(=O)OC(Cc2ccccc2)C(=O)N1C` (stereo not shown) [YM-254890] (Ac-T[PhLac][NMeDha]A[NMeA][X1][NMeT](Me); ester 1-C; configuration not given here) here?
Answer: inhibited

Question: With “Biotin-GIINTLQKYYCRVRGGRCAVLSCLPKEEQIGKCSTRGRKCCRRKK (disulfide 11-40, 18-33, 23-41) [biotin-hBD3]” as the molecule, how does the “Co-precipitation with Mrgpra2b-GFP” value (Mrgpra2b-GFP [2]) read?
Answer: co-precipitated only with Mrgpra2b-GFP; also recorded: could be co-precipitated

Question: Which “Synthesis of IL-1β or Cxcl2, defensin alone” value (bone marrow neutrophils [3]; ELISA, total = secreted + intracellular, defensin alone, no LTA, n=5) does the source give for “FLPKTLRKFFCRIRGGRCAVLNCLGKEEQIGRCSNSGRKCCRKKK (disulfide 11-40, 18-33, 23-41) [mBD14]” here?
Answer: did not induce the synthesis of IL-1β or Cxcl2

Question: And the “Cxcl2 release, LTA-primed Mrgpra2 dKO neutrophils” value (bone marrow neutrophils [3]; [8])?
Answer: did not respond to hBD3 or mBD14

Question: And the “Cxcl2 release, LTA-primed WT neutrophils” value (bone marrow neutrophils [3]; [8])?
Answer: released IL-1β and Cxcl2 in response to hBD3 or mBD14 stimuli; also recorded: significant increase in the amount of IL-1β and Cxcl2

Question: What about the “IL-1β release, LTA-primed Mrgpra2 dKO neutrophils” value (bone marrow neutrophils [3]; [8]) of the same molecule?
Answer: did not respond to hBD3 or mBD14

Question: And the “IL-1β release, LTA-primed WT neutrophils” value (bone marrow neutrophils [3]; [8])?
Answer: released IL-1β and Cxcl2 in response to hBD3 or mBD14 stimuli; also recorded: significant increase in the amount of IL-1β

Question: And the EC50 (Mrgpra2b)?
Answer: 18.7 µM

Question: And the Mrgpra2 receptor activation (Mrgpra2b)?
Answer: evoked robust receptor activation

Question: And the “MPO release, Mrgpra2 dKO neutrophils” value (neutrophils [4])?
Answer: did not respond to hBD3 or mBD14 stimuli

Question: What about the “Elastase release, Mrgpra2 dKO neutrophils” value (neutrophils [5]) of the same molecule?
Answer: did not respond to hBD3 or mBD14 stimuli

Question: With “KKINNPVSCLRKGGRCWNRCIGNTRQIGSCGVPFLKCCKRK (disulfide 9-37, 16-30, 20-38) [mBD3]” as the molecule, how does the EC50 (Mrgpra2b) read?
Answer: 42.8 µM

Question: Which Mrgpra2 receptor activation (Mrgpra2b) does the source give for “hBD1: Human peptide hBD1 (DHYNCVSSGGQCLYSACPIFTKIQGTCYRGKAKCCK; UniProt P60022 33-68, looked up)” here?
Answer: did not trigger receptor activation

Question: With “hBD2: Human peptide, printed as 'hBD1, 2 and 4' (GIGDPVTCLKSGAICHPVFCPRRYKQIGTCGLPGTKCCKKP; UniProt O15263 24-64, looked up)” as the molecule, how does the Mrgpra2 receptor activation (Mrgpra2b) read?
Answer: did not trigger receptor activation

Question: Which Mrgpra2 receptor activation (Mrgpra2b) does the source give for “hBD4: Human peptide, printed as 'hBD1, 2 and 4' (EFELDRICGYGTARCRKKCRSQEYRIGRCPNTYACCLRKWDESLLNRTKP; UniProt Q8WTQ1 23-72, looked up)” here?
Answer: did not trigger receptor activation

Question: For lipoteichoic acid [LTA], which “IL-1β production and release by LTA alone” value (bone marrow neutrophils [3]; S. aureus LTA 1 μg/mL alone (signal 1), Figure 7A, D) is on record?
Answer: induced the production of IL-1β, but the cytokine was not released from the cells

Question: And the “Priming effect of LTA, WT versus Mrgpra2 dKO neutrophils” value (bone marrow neutrophils [3]; S. aureus LTA 1 μg/mL, Figure 7A, C, D)?
Answer: did not differ between WT or Mrgpra2 dKO neutrophils

Question: What about the “Production of pro-IL-1β by LTA” value (bone marrow neutrophils [1]; S. aureus LTA 1 μg/mL, WT and Mrgpra2 dKO neutrophils) of the same molecule?
Answer: induced the production of pro-IL-1β in both WT and Mrgpra2 dKO neutrophils

Question: And the “Release of IL-1ra, Ccl3, Ccl4, Cxcl2 and TNFα by LTA alone” value (bone marrow neutrophils [6])?
Answer: triggered the release of more IL-1ra, Ccl3, Ccl4, Cxcl2 and TNFα compared to the control

Question: With “mBD1: mouse peptide mBD1 (DQYKCLQHGGFCLRSSCPSNTKLQGTCKPDKPNCCKS; UniProt P56386 33-69, looked up)” as the molecule, how does the Mrgpra2 receptor activation (Mrgpra2b) read?
Answer: did not trigger receptor activation

Question: “mBD2: mouse peptide, printed as 'mBD1, 2, 4' (AVGSLKSIGYEAELDHCHTNGGYCVRAICPPSARRPGSCFPEKNPCCKYMK; UniProt P82020 21-71, looked up)” was tested. Which Mrgpra2 receptor activation (Mrgpra2b) did it give?
Answer: did not trigger receptor activation

B1: Human beta-defensin 3 (peptide)
peptide: GIINTLQKYYCRVRGGRCAVLSCLPKEEQIGKCSTRGRKCCRRKK
modifications: ends and bridges not checked; cysteine pairing not given here
Question: For B1, which EC50 of FLIPR intracellular calcium mobilization in HEK cells expressing MRGPRX3 (MRGPRX3-FLAG (human)) is on record?
Answer: 10.8 µM

B2: N-terminal biotinylated human beta-defensin 3 (peptide, UniProt P81534 23-67, looked up)
peptide: Biotin-GIINTLQKYYCRVRGGRCAVLSCLPKEEQIGKCSTRGRKCCRRKK
modifications: ends and bridges not checked
Question: B2 was tested. Which Kd (Mrgpra2b-GFP [7]) did it give?
Answer: 15.9 µM

B3: Cxcl2: recombinant mouse Cxcl2, R&D (protein, UniProt P10889 28-100, looked up)
C-X-C motif chemokine 2: AVVASELRCQCLKTLPRVDFKNIQSLSVTPPGPHCAQTEVIATLKGGQKVCLDPEAPLVQKIIQKILNKGKAN
Question: With B3 as the molecule, how does the “Bacterial load / anti-S. aureus rescue, Def cKO mice” value (S. aureus) read?
Answer: did not rescue Mrgpra2 or Def KO phenotypes; also recorded: did not alter the mutant phenotypes

Question: And the “Bacterial load / anti-S. aureus rescue, Mrgpra2 dKO mice” value (S. aureus)?
Answer: did not rescue Mrgpra2 or Def KO phenotypes; also recorded: did not alter the mutant phenotypes

B4: IL-1β: Recombinant IL-1β, R&D systems 401-ML (protein, UniProt P10749 118-269, looked up)
Interleukin-1 beta: VPIRQLHYRLRDEQQKSLVLSDPYELKALHLNGQNINQQVIFSMSFVQGEPSNDKIPVALGLKGKNLYLSCVMKDGTPTLQLESVDPKQYPKKKMEKRFVFNKIEVKSKVEFESAEFPNWYISTSQAEHKPVFLGNNSGQDIIDFTMESVSS
Question: Which results are given for B4?
Answer: Bacterial load / anti-S. aureus rescue, Def cKO mice (S. aureus): rescued the anti-S. aureus defect of Mrgpra2 dKO and Def cKO mice; also recorded: significantly reduced the bacterial load; Bacterial load / anti-S. aureus rescue, Mrgpra2 dKO mice (S. aureus): rescued the anti-S. aureus defect of Mrgpra2 dKO and Def cKO mice; also recorded: significantly reduced the bacterial load
